{"source": "ChEMBL document CHEMBL1139864", "about": "“Chemical insights in the concept of hybrid drugs: the antitumor effect of nitric oxide-donating aspirin involves a quinone methide but not nitric oxide nor aspirin” (J Med Chem, 2007)", "assay_type_in_all_cases": "functional, cell-based", "key": {"SW480": {"system": "SW480", "assay": "Inhibition of serum-induced expression of cyclin D in human SW480 cells after 5 hrs", "method_in_brief": "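SW480 cells starved of serum overnight, then stimulated with serum for 5 h with or without a range of compound concentrations. Cyclin D1 level read by Western blot.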"}, "HT-29 [1]": {"system": "HT-29", "assay": "Apoptosis induction in human HT29 cells after 24 hrs", "conditions": "HT-29, 24 h", "method_in_brief": "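HT29 cells seeded at 25 000/well and attached 24 h, then exposed for 24 h at 37 C to compound (0-1000 M, added from DMSO; final DMSO 0.5%, 1.0% at 600 µM). Cells harvested, stained with PI, and 10 000 events counted by flow cytometry. PI-negative cells scored as living and EC50 fitted from the curves. Mean of 3-4 independent experiments.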"}, "HT-29 [2]": {"system": "HT-29", "assay": "Induction of PARP cleavage in human HT29 cells after 8 hrs", "method_in_brief": "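HT29 cells incubated 8 h with a range of compound concentrations. The 116 kDa PARP cleavage was detected by Western blot.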"}, "HT-29 [3]": {"system": "HT-29", "assay": "Induction of DNA fragmentation in human HT29 cells after 48 hrs by Nicoletti assay", "method_in_brief": "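HT29 cells seeded 25 000/well, attached 24 h, then treated with compound for 48 h. Trypsinized, resuspended in Nicoletti buffer (0.1% Tx-100, 0.1% Na citrate, 50 g/mL PI), held overnight at 4 C. DNA content of nuclei measured by FACS to assess fragmentation.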"}, "HT-29 [4]": {"system": "HT-29", "assay": "Effect on cell death in HT29 cells pretreated with GSH synthesis inhibitor BSO", "conditions": "Homo sapiens", "method_in_brief": "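HT29 cells seeded 25 000/well, attached 24 h; 200 µM BSO for 4 h at 37 C, washed, then medium with or without EtGSH (10 mM) 3 h, washed. Then compound in DMSO (final 0.5%) for 24 h at 37 C; cells harvested, stained with PI, 10 000 events by flow cytometry; PI-negative cells counted as living. Mean of four independent experiments, standard deviations.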"}}, "note": "Active and inactive are the calls of the source. No cut-off for these calls is given here."}
{"smiles": "CC(=O)Oc1ccc(CO[N+](=O)[O-])cc1", "values": [{"measurement": "Activity", "setting": "SW480", "result": "Active"}, {"measurement": "EC50", "setting": "HT-29 [1]", "result": 9.3, "unit": "µM"}, {"measurement": "Activity", "setting": "HT-29 [2]", "result": "Active"}]}
{"smiles": "CC(=O)Oc1ccccc1C(=O)Oc1cccc(CO[N+](=O)[O-])c1", "note": "[NCX-4016]", "values": [{"measurement": "Activity", "setting": "SW480", "result": "inactive"}, {"measurement": "EC50", "setting": "HT-29 [1]", "result": 1000, "unit": "µM"}]}
{"smiles": "CC(=O)N[C@@H](C(=O)O)C(C)(C)SN=O", "values": [{"measurement": "EC50", "setting": "HT-29 [1]", "result": "> 1000", "unit": "µM"}]}
{"smiles": "CC(=O)Oc1ccccc1C(=O)Oc1ccc(CO[N+](=O)[O-])cc1", "values": [{"measurement": "Activity", "setting": "HT-29 [3]", "result": "Active"}, {"measurement": "Activity", "setting": "HT-29 [4]", "result": "Active"}, {"measurement": "Activity", "setting": "SW480", "result": "Active"}, {"measurement": "EC50", "setting": "HT-29 [1]", "result": 107, "unit": "µM"}, {"measurement": "Activity", "setting": "HT-29 [2]", "result": "Active"}]}
{"smiles": "CC(=O)Oc1ccccc1C(=O)O", "note": "[ASPIRIN]", "values": [{"measurement": "EC50", "setting": "HT-29 [1]", "result": "> 1000", "unit": "µM"}]}
{"smiles": "CC(=O)Oc1ccccc1C(=O)Oc1cccc(CO)c1", "values": [{"measurement": "EC50", "setting": "HT-29 [1]", "result": "> 1000", "unit": "µM"}]}
{"smiles": "CC(=O)Oc1ccc(CCl)cc1", "values": [{"measurement": "Activity", "setting": "HT-29 [3]", "result": "Active"}, {"measurement": "Activity", "setting": "HT-29 [4]", "result": "Active"}, {"measurement": "Activity", "setting": "SW480", "result": "Active"}, {"measurement": "EC50", "setting": "HT-29 [1]", "result": 8.7, "unit": "µM"}, {"measurement": "Activity", "setting": "HT-29 [2]", "result": "Active"}]}
{"smiles": "CC(=O)Oc1ccccc1C(=O)Oc1ccc(CCl)cc1", "values": [{"measurement": "Activity", "setting": "SW480", "result": "Active"}, {"measurement": "EC50", "setting": "HT-29 [1]", "result": 40.1, "unit": "µM"}, {"measurement": "Activity", "setting": "HT-29 [2]", "result": "Active"}]}
